Key:
Rattus norvegicus [1] = assay: Ability to inhibit Carrageenan-induced paw edema in rat at dose 20 mg/Kg administered per orally; type: functional; conditions: po
Outline: (§1)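 Male Wistar rats, 130-200 g, groups of 7-10, fasted overnight with water available. Oral dosing in 10 mL/kg of aqueous Tween 80 suspension (oils in emulphor/alcohol/water 1:1:8) at 1, 2 and/or 4 h before subplantar injection of 0.1 mL of 1% carrageenan into left hind paw. Paw volume by mercury displacement at 0 and 3 h; % edema inhibition vs vehicle; ED50 by linear regression from at least three doses.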

Mus musculus [2] = assay: Ability to inhibit phenylquinone induced writhing in mouse administered per orally; conditions: po
Mus musculus [3] = assay: Ability to inhibit phenylquinone induced writhing, in mouse at dose 25 mg/Kg administered per orally; conditions: po
Rattus norvegicus [4] = assay: Ability to inhibit Carrageenan-induced paw edema in rat at a dose of 20 mg/kg administered per orally; type: functional; conditions: route oral; outline: as §1
Rattus norvegicus [5] = assay: Ability to inhibit Carrageenan-induced paw edema in rat administered perorally; type: functional; conditions: po; outline: as §1
Rattus norvegicus [6] = assay: Ability to inhibit gastric irritation in rat administered perorally; type: functional; conditions: Stomach, po
Outline: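 Male Wistar rats, 150-175 g, groups of 10, fasted 48 h (water ad libitum), dosed orally (10 mL/kg) as aqueous Tween 80 suspension or emulphor/alcohol/water (1:1:8) for oils; controls got vehicle. Time response: sacrificed at 3, 5 and 7 h. Dose-response at peak time with four doses. Stomach and intestine lesions (erosion, ulcer, perforation) scored. ED50 is the dose irritating 50% of rats, by linear regression; otherwise % at stated dose.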

Mus musculus [7] = assay: Ability to inhibit phenylquinone induced writhing in mouse administered perorally; conditions: po
Rattus norvegicus [8] = assay: Ability to inhibit Carrageenan-induced paw edema in rat administered per orally; type: functional; conditions: for ED50: po; outline: as §1
Rattus norvegicus [9] = assay: Ability to inhibit gastric irritation in rat administered per orally; type: functional; conditions: Stomach, po
Outline: (§2)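 Groups of 10 male Wistar rats, 150-175 g, fasted 48 h with water available, dosed orally (10 mL/kg vehicle as Tween 80 suspension or emulphor/alcohol/water). Time course: sacrifice at 3, 5 and 7 h. Stomachs and intestines examined; any erosion, ulcer or perforation scored ulcerogenic. Four doses at peak time; ED50 = dose giving irritation in 50% of animals, by linear regression.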

Rattus norvegicus [10] = assay: Ability to inhibit gastric irritation in rat at dose 400 mg/Kg administered per orally; type: functional; conditions: Stomach, po; outline: as §2
Mus musculus [11] = assay: Ability to inhibit phenylquinone induced writhing in mouse at dose 25 mg/Kg administered per orally; conditions: po

SMILES: CC1(C)COC(Cc2ccc3c(c2)C(=O)c2sccc2CO3)=N1
- inhibition in vivo at 20 mg/kg (Rattus norvegicus [1]): 49%
- ED50 (Mus musculus [2]): 7.2 mg/kg

SMILES: CC(=O)OCCCCc1ccc2c(c1)C(=O)c1sccc1CO2
- inhibition in vivo at 20 mg/kg (Rattus norvegicus [1]): 38%
- ED50 (Mus musculus [2]): 5.8 mg/kg

SMILES: CCC(=O)OCCc1ccc2c(c1)C(=O)c1sccc1CO2
- inhibition in vivo at 20 mg/kg (Rattus norvegicus [1]): 35%
- inhibition in vivo at 25 mg/kg (Mus musculus [3]): 22%

SMILES: COC(=O)COC(=O)Cc1ccc2c(c1)C(=O)c1sccc1CO2
- inhibition in vivo at 20 mg/kg (Rattus norvegicus [4]): 43%
- ED50 (Mus musculus [2]): 1.5 mg/kg

SMILES: CC(C)(CO)NC(=O)Cc1ccc2c(c1)C(=O)c1sccc1CO2
- inhibition in vivo at 20 mg/kg (Rattus norvegicus [1]): 21%
- inhibition in vivo at 25 mg/kg (Mus musculus [3]): 19%

SMILES: CC(C)OC(=O)CCCc1ccc2c(c1)C(=O)c1sccc1CO2
- inhibition in vivo at 20 mg/kg (Rattus norvegicus [4]): 44%
- ED50 (Mus musculus [2]): 8.5 mg/kg

SMILES: COc1ccc2c(c1)c(CC(=O)O)c(C)n2C(=O)c1ccc(Cl)cc1 [INDOMETHACIN]
- ED50 (Rattus norvegicus [5]): 4.4 mg/kg
- ED50 (Rattus norvegicus [6]): 1.8 mg/kg
- ED50 (Mus musculus [7]): 0.7 mg/kg

SMILES: O=C(O)Cc1ccc2c(c1)C(=O)c1sccc1CO2
- ED50 (Rattus norvegicus [8]): 3.4 mg/kg
- ED50 (Rattus norvegicus [9]): 33.7 mg/kg
- ED50 (Mus musculus [2]): 3.1 mg/kg

SMILES: O=C1c2cc(CCO)ccc2OCc2ccsc21
- inhibition in vivo at 20 mg/kg (Rattus norvegicus [1]): 62%
- ED50 (Mus musculus [2]): 19.7 mg/kg

SMILES: O=C1c2cc(CCCCO)ccc2OCc2ccsc21
- ED50 (Rattus norvegicus [8]): 8.6 mg/kg
- inhibition in vivo at 400 mg/kg (Rattus norvegicus [10]): 40%
- ED50 (Mus musculus [2]): 7.4 mg/kg

SMILES: CC(=O)OCCc1ccc2c(c1)C(=O)c1sccc1CO2
- ED50 (Rattus norvegicus [8]): 11.4 mg/kg
- ED50 (Rattus norvegicus [9]): 175 mg/kg
- inhibition in vivo at 25 mg/kg (Mus musculus [3]): 52%

SMILES: O=C1c2cc(CCCCOC(=O)C(F)(F)F)ccc2OCc2ccsc21
- ED50 (Rattus norvegicus [5]): 16.5 mg/kg
- ED50 (Mus musculus [7]): 9.1 mg/kg

SMILES: O=C(O)CCCc1ccc2c(c1)C(=O)c1sccc1CO2
- Inhibition (Rattus norvegicus [8]): 38%
- inhibition in vivo at 25 mg/kg (Mus musculus [11]): 94%

SMILES: CC(C)(C)OC(=O)CCCc1ccc2c(c1)C(=O)c1sccc1CO2
- inhibition in vivo at 20 mg/kg (Rattus norvegicus [4]): 49%
- inhibition in vivo at 25 mg/kg (Mus musculus [3]): 93%

SMILES: CCOC(=O)CCCc1ccc2c(c1)C(=O)c1sccc1CO2
- inhibition in vivo at 20 mg/kg (Rattus norvegicus [4]): 40%
- ED50 (Mus musculus [2]): 8.2 mg/kg

SMILES: COC(=O)CCCc1ccc2c(c1)C(=O)c1sccc1CO2
- ED50 (Mus musculus [2]): 10.8 mg/kg
